Measurements from ChEMBL document CHEMBL4145607, “Tamarixetin Exhibits Anti-inflammatory Activity and Prevents Bacterial Sepsis by Increasing IL-10 Production” (J Nat Prod, 2018).
Calls of active or inactive are those of the source. No cut-off for these calls is given here.

Legend:
BMDC [1] = test: Cytotoxicity against C57BL/6 mouse BMDC assessed as effect on cell viability up to 100 uM after 24 hrs by luminescence assay; assay type: cell-based
In short: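 BMDCs came from C57BL/6 marrow cultured 7 days with 10 ng·mL−1 GM-CSF. Cells at 1 × 10^4 per well were incubated 24 h with 6.25–200 μM compound, with DMSO and H2O2 controls. Viability was read as ATP by luminescence. Means ± SEM.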

[2] = target: T1, Toll-like receptor 4 (Mus musculus) (UniProt Q9QUK6); test: Inhibition of LPS-induced TLR4 activation in C57BL/6 mouse BMDC assessed as reduction in ERK phosphorylation at 25 uM pretreated for 30 mins followed by LPS-challenge measured after 15 to 90 mins by Western blot analysis; assay type: cell-based
T1 sequence (whole entry): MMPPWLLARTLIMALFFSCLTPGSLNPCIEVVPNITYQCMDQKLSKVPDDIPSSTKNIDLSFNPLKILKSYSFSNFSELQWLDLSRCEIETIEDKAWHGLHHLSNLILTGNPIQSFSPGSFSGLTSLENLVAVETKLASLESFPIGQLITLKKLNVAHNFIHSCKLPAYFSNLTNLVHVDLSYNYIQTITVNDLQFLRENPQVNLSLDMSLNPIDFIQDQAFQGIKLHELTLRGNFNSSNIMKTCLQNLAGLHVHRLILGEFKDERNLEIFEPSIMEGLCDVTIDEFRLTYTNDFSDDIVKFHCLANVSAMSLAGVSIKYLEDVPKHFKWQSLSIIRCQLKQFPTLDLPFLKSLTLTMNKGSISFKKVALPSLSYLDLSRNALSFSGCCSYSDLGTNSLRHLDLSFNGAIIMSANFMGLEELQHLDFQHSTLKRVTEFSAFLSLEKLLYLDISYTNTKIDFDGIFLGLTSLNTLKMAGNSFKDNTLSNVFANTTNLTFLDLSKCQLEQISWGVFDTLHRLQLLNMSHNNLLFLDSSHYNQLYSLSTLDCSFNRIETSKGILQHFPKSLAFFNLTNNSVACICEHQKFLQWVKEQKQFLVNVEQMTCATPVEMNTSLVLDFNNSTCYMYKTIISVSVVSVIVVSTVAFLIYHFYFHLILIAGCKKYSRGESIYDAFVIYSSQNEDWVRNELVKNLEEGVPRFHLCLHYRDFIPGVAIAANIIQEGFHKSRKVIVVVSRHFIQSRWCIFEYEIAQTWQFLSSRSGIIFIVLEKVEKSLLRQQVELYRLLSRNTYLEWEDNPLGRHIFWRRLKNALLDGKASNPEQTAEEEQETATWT
In short: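 BMDCs were pretreated 30 min with 25 μM compound, then stimulated with LPS 50 ng·mL−1 for the indicated times. Lysates (25 μg protein) were run on 10% SDS-PAGE and immunoblotted for phospho/total ERK, JNK, p38 and Akt, plus COX-2, IκBα and α-tubulin, with ECL detection. Representative of three experiments.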

BMDC [3] = test: Increase in microRNA155 expression in LPS-induced C57BL/6 mouse BMDC at 25 uM pretreated for 30 mins followed by LPS-challenge measured after 6 hrs by qRT-PCR analysis; assay type: functional, cell-based
In short: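 Total RNA was extracted from BMDCs with TRIzol and reverse transcribed. miR-146a, miR-155 and miR-187 were quantified by real-time qPCR with gene-specific primers.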

Mus musculus [4] = test: Antiinflammatory activity in Balb/c mouse model of LPS-induced endotoxemia assessed as increase in survival rate at 1 mg/kg, ip pretreated for 1 hr followed by LPS-challenge measured over 72 hrs relative to control; assay type: functional
In short: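 Female-unspecified BALB/c mice given compound i.p. 1 h before i.p. LPS (20 mg·kg−1); survival followed over 72 h.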

Mus musculus [5] = test: Antiseptic activity in Balb/c mouse model of Escherichia coli K1 infection-induced sepsis assessed as reduction in infiltration of immune cells in lungs at 1 mg/kg, ip pretreated for 1 hr followed by Escherichia coli K1 infection measured after 12 hrs by hematoxylin and eosin staining based microscopic analysis; assay type: functional, organism-based
In short: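 BALB/c mice were given 1 mg·kg−1 i.p. 1 h before i.p. E. coli K1 (1 × 10^6 CFU per mouse). At 12 h, lungs were perfused and formalin-fixed. Sections were H&E-stained and examined by microscope. Representative of three independent experiments.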

BMDC [6] = test: Inhibition of Escherichia coli DH5alpha infection-induced immune response in C57BL/6 mouse BMDC assessed as reduction in IL-6 secretion at 25 uM pretreated for 30 mins followed by Escherichia coli DH5alpha infection for 6 hrs by ELISA; assay type: functional, cell-based
In short: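 C57BL/6 BMDCs received 25 μM compound and E. coli DH5α, 3 × 10^6 CFU·mL−1. Schedules were: compound 30 min before a 6 h infection; co-addition for 6 h; or compound for 30, 60, 90 or 120 min plus 6 h infection. Supernatant TNF-α, IL-6, IL-10 and IL-12p70 were measured by ELISA. At least three experiments in triplicate.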

BMDC [7] = test: Inhibition of LPS-induced immune response in C57BL/6 mouse BMDC assessed as reduction in IL-12p70 secretion at 25 uM treated 6 hrs post LPS-challenge measured after 30 mins by ELISA; assay type: functional, cell-based
In short: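 Bone marrow DCs from 6-week-old female C57BL/6 mice, RBC-lysed, cultured in RPMI-1640/10% FBS with 10 ng/mL rmGM-CSF, 37 °C, 5% CO2. Cells given LPS 50 ng/mL for 6 h, then 25 μM compound added for 30, 60, 90 or 120 min. Supernatant TNF-α, IL-6, IL-10, IL-12p70 measured by sandwich ELISA. Mean ± SEM, compared with LPS-only DCs.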

BMDC [8] = test: Inhibition of Escherichia coli K1 infection-induced immune response in C57BL/6 mouse BMDC assessed as increase in IL10 secretion at 25 uM pretreated for 30 mins followed by Escherichia coli K1 infection for 6 hrs by ELISA; assay type: functional, cell-based
In short: (§1)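 BMDCs from C57BL/6 mice were given 25 μM compound and E. coli K1, […]. Timing was: compound 30 min before a 6 h infection; cotreatment for 6 h; or compound for 30–120 min with 6 h infection. Supernatant cytokines (TNF-α, IL-6, IL-10, IL-12p70) were measured by ELISA. At least three experiments in triplicate.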

BMDC [9] = test: Inhibition of Escherichia coli K1 infection-induced immune response in C57BL/6 mouse BMDC assessed as reduction in IL-6 secretion at 25 uM pretreated for 60 to 120 mins followed by Escherichia coli K1 infection for 6 hrs by ELISA; assay type: functional, cell-based; in short: as §1
Mus musculus [10] = test: Antiinflammatory activity in Balb/c mouse model of LPS-induced endotoxemia assessed as reduction in serum IL6 level at 1 mg/kg, ip pretreated for 1 hr followed by LPS-challenge measured after 2 hrs by ELISA; assay type: functional, organism-based
In short: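 BALB/c mice were dosed with 1 mg·kg−1 i.p. 1 h before LPS 10 mg·kg−1 i.p. Serum was taken 2 h later, and TNF-α, IL-6 and IL-10 were measured by sandwich ELISA. Means ± SEM.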

## COc1ccc(-c2oc3cc(O)cc(O)c3c(=O)c2O)cc1O [TAMARIXETIN]
BMDC [1]
  Activity: Non-Toxic
[2]
  inhibition: inactive
BMDC [3]
  Activity: Active
Mus musculus [4]
  Activity: 80%
Mus musculus [5]
  Activity: Active
BMDC [6]
  inhibition: Active
BMDC [7]
  inhibition: Active
BMDC [8]
  inhibition: Active
BMDC [9]
  inhibition: inactive
Mus musculus [10]
  Activity: Active
